Key:
Estrogen receptor = target: T1, Estrogen receptor (Homo sapiens, UniProt P03372); assay: Antagonist activity at Estrogen receptor expressed in human Ishikawa cells assessed as inhibition of estradiol-induced increase in alkaline phosphatase after 3 days by spectrophotometry; format: functional, cell-based
T1 sequence (P03372 whole entry): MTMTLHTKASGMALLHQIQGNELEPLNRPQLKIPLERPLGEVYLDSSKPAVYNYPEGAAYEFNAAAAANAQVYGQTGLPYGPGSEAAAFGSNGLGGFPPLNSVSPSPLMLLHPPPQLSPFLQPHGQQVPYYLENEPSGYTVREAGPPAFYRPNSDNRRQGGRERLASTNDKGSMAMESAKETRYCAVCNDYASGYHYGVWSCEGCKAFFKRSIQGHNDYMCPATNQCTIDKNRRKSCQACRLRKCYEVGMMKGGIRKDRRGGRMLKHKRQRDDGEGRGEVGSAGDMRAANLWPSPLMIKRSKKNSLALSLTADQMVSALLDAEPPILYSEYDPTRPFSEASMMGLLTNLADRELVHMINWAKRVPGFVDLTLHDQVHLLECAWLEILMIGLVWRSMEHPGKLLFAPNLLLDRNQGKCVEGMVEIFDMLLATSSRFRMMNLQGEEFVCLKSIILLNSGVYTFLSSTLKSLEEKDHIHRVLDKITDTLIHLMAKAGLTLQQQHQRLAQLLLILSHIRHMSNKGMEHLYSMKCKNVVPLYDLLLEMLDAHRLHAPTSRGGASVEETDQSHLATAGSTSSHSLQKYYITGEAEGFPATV
How it was run: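 Ishikawa cells were grown in phenol red-free, charcoal-stripped bovine serum medium. Compounds at 10−6 to 10−12 M were tested against 10−9 M E2 for 3 days. Ki came from curve fitting. At least 3 experiments were run in duplicate.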

[1] = target: Estrogen receptor beta (Homo sapiens) (UniProt Q92731); assay: Displacement of [3H]estradiol from human ERbeta LBD expressed in Escherichia coli
[2] = target: T2, Estrogen receptor (Bos taurus) (UniProt P49884); assay: Displacement of [3H]estradiol from calf cytosolic ER relative to estradiol
T2 sequence (whole entry): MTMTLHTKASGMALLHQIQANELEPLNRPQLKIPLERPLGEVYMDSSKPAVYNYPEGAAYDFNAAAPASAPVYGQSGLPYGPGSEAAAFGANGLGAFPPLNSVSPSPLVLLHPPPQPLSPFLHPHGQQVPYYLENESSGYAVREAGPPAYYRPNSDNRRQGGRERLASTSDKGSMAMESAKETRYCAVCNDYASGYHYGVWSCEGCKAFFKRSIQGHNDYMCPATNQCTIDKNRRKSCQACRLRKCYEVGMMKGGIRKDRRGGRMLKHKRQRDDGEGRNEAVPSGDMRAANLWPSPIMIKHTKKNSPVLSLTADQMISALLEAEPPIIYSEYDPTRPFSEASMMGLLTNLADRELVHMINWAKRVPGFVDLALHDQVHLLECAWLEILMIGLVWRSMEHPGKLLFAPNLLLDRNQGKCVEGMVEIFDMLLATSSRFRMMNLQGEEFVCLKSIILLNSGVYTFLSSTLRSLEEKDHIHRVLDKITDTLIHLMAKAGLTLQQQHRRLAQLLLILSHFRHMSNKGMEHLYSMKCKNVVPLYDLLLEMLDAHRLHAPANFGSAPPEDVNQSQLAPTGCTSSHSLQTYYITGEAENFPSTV

[3] = target: T3, Estrogen receptor (Homo sapiens) (UniProt P03372); assay: Agonist activity at Estrogen receptor expressed in human Ishikawa cells assessed as induction of alkaline phosphatase after 3 days by spectrophotometry relative to estradiol; format: functional, cell-based
T3 sequence (whole entry): T1 sequence (P03372 whole entry)
How it was run: (§1)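 Ishikawa endometrial adenocarcinoma cells were grown in phenol red-free medium with charcoal-stripped bovine serum, with steroids across at least 6 orders of magnitude, for 3 days. Cells were then washed and freeze-thawed, and alkaline phosphatase was read kinetically as p-nitrophenol at 405 nm from 5 mM p-nitrophenyl phosphate at pH 9.8. RSA is the ratio of 1/EC50 versus E2 ×100, from curve fitting. At least 3 experiments were run in duplicate.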

[4] = target: T3, Estrogen receptor (Homo sapiens); assay: Mixed agonist and antagonist activity at Estrogen receptor expressed in human Ishikawa cells assessed as induction of alkaline phosphatase after 3 days by spectrophotometry relative to estradiol; format: functional, cell-based; set-up: scale not given: the % may be the effect or the level left; how it was run: as §1

Sequence of Estrogen receptor beta (Homo sapiens) (Q92731 whole entry, the tested form may be a part): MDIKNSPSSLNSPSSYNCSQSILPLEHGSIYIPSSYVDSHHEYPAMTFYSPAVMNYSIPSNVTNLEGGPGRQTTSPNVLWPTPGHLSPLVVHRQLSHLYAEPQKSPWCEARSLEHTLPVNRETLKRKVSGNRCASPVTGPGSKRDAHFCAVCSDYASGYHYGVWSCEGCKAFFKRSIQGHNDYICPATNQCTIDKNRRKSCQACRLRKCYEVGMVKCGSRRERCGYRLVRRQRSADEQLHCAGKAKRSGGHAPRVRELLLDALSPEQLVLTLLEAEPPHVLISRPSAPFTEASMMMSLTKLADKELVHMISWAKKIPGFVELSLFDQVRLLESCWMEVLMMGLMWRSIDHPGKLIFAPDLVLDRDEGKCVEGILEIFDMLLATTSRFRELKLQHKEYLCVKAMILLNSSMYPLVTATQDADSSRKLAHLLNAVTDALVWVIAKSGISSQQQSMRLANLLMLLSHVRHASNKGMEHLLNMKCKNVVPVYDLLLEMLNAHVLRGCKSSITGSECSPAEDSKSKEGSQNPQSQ

Compound | RBA [1] [%] | RSA [3] [%] | other results
C[C@]12C[C@H](c3ccc(OCCCCCS(=O)(=O)C(F)(F)C(F)(F)F)cc3)[C@@H]3c4ccc(O)cc4CC[C@H]3[C@@H]1CC[C@@H]2O | 27 | – | Ki (Estrogen receptor): 5.3 nM
N#CC(=C(c1ccc(O)cc1)c1ccc(O)cc1)c1ccc(O)cc1 | – | – | RBA [2]: 166%
CO[C@H]1C[C@]2(C)[C@@H](O)CC[C@H]2[C@@H]2CCc3cc(O)ccc3[C@H]21 | – | 76 | –
CN(C)CCOc1ccc([C@H]2C[C@]3(C)[C@@H](O)CC[C@H]3[C@@H]3CCc4cc(O)ccc4[C@H]32)cc1 | 17 | – | –
C[C@]12C[C@H](c3ccc(O)cc3)[C@@H]3c4ccc(O)cc4CC[C@H]3[C@@H]1CC[C@@H]2O | 41 | 17 | –
COc1ccc(/C(=C(/C#N)c2ccc(O)cc2)c2ccc(O)cc2)cc1 | – | – | RBA [2]: 17%
C=C[C@H]1C[C@]2(C)[C@@H](O)CC[C@H]2[C@@H]2CCc3cc(O)ccc3[C@H]21 | – | 70 | –
C[C@]12C[C@H](c3ccc(OCCOCCOCCn4cc(CNC5=CC(=O)c6ccccc6C5=O)nn4)cc3)[C@@H]3c4ccc(O)cc4CC[C@H]3[C@@H]1CC[C@@H]2O | – | – | Ki (Estrogen receptor): 1.1 nM
COc1ccc([C@H]2C[C@]3(C)[C@@H](O)CC[C@H]3[C@@H]3CCc4cc(O)ccc4[C@H]32)cc1 | – | – | Activity [4]: 35%

Reference: ChEMBL document CHEMBL2034856, “Synthesis and evaluation of 11β-(4-substituted phenyl) estradiol analogs: transition from estrogen receptor agonists to antagonists” (Bioorg Med Chem, 2012)
